Data as given in ChEMBL document CHEMBL1142349, “Molecular modeling study and synthesis of novel pyrrolo[2,3-d]pyrimidines and pyrrolotriazolopyrimidines of expected antitumor and radioprotective activities” (Bioorg Med Chem, 2008).

What was measured:
Mus musculus [1] = assay: Radioprotective activity against gamma-irradiated Swiss albino mouse assessed as increase in blood glutathione level at 150 mg/kg, ip after 7 days relative to control; conditions: route intraperitoneal
Mus musculus [2] = assay: Radioprotective activity against gamma-irradiated Swiss albino mouse assessed as reduction of plasma lipid peroxide level at 150 mg/kg, ip after 7 days relative to control; assay type: functional; parameters: scale not given: the % may be the effect or the level left; conditions: route intraperitoneal
Summary of the method: (§1)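 Female Swiss albino mice (25–30 g) were dosed ip at 150 mg/kg in CMC every other day ×3 over 7 days. Each dose was given 30 min before 6 Gy whole-body γ-irradiation (Cs-137, 0.86 Gy/min). Mice were fasted 16 h and bled by heart puncture 1 day after the last irradiation. Plasma lipid peroxide was measured as MDA (Yoshioka). Values are mean ± SE, n=8, as % change from control, with t test.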

Mus musculus [3] = assay: Radioprotective activity against gamma-irradiated Swiss albino mouse assessed as increase in blood glutathione level at 150 mg/kg, ip after 7 days; conditions: route intraperitoneal
Mus musculus [4] = assay: Radioprotective activity against gamma-irradiated Swiss albino mouse assessed as reduction of plasma lipid peroxide level at 150 mg/kg, ip after 7 days; assay type: functional; conditions: route intraperitoneal
Summary of the method: as §1

Ehrlich [5] = assay: Cytotoxicity against mouse Ehrlich Ascites carcinoma assessed as non viable cells at 50 umol/mL after 2 hrs by trypan blue exclusion assay; assay type: functional
Summary of the method: (§2)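 EAC cells at 2.5 × 10^6/ml in saline. Compounds were dissolved in DMSO:saline (7:3). 100 µL cell suspension was mixed with compound and made to 1 mL with saline, giving final 200, 100, 75, 50 and 25 µM. Incubated 2 h at 37 °C. Trypan blue exclusion gave % non-viable cells. IC50 was read from the survival-ratio vs concentration curve.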

Ehrlich [6] = assay: Cytotoxicity against mouse Ehrlich Ascites carcinoma assessed as non viable cells at 100 umol/mL after 2 hrs by trypan blue exclusion assay; assay type: functional
Summary of the method: as §2

Ehrlich [7] = assay: Cytotoxicity against mouse Ehrlich Ascites carcinoma assessed as non viable cells at 200 umol/mL after 2 hrs by trypan blue exclusion assay; assay type: functional
Summary of the method: as §2

Ehrlich [8] = assay: Cytotoxicity against mouse Ehrlich Ascites carcinoma assessed as non viable cells at 25 umol/mL after 2 hrs by trypan blue exclusion assay; assay type: functional
Summary of the method: as §2

[9] = Cytotoxicity against mouse Ehrlich Ascites carcinoma after 2 hrs by trypan blue exclusion assay; assay type: functional
Summary of the method: as §2

Ehrlich [10] = assay: Cytotoxicity against mouse Ehrlich Ascites carcinoma assessed as non viable cells at 75 umol/mL after 2 hrs by trypan blue exclusion assay; assay type: functional
Summary of the method: as §2

Compound: NS(=O)(=O)c1ccc(-n2cc(-c3ccccc3)c3/c(=N/C(=O)c4ccc(Cl)cc4)n(NC(=O)c4ccc(Cl)cc4)cnc32)cc1
- Activity (Mus musculus [1]): 386%
- Activity (Mus musculus [2]): 101%
- Activity (Mus musculus [3]): 304 mg/dL
- Activity (Mus musculus [4]): 80.3 µmol/mL

Compound: NS(=O)(=O)c1ccc(-n2cc(-c3ccccc3)c3c2ncn2ncnc32)cc1
- Activity (Ehrlich [5]): 0%
- Activity (Ehrlich [6]): 60%
- Activity (Ehrlich [7]): 90%
- Activity (Ehrlich [8]): 0%
- IC50 [9]: 100 µM
- Activity (Ehrlich [10]): 15%

Compound: N=c1c2c(-c3ccccc3)cn(-c3ccc(S(N)(=O)=O)cc3)c2ncn1NC(=S)Nc1ccccc1
- Activity (Ehrlich [5]): 60%
- Activity (Ehrlich [6]): 95%
- Activity (Ehrlich [7]): 100%
- Activity (Ehrlich [8]): 50%
- IC50 [9]: 26.5 µM
- Activity (Ehrlich [10]): 80%

Compound: N#Cc1c(-c2ccccc2)cn(-c2ccc(S(N)(=O)=O)cc2)c1N
- Activity (Ehrlich [5]): 80%
- Activity (Ehrlich [6]): 100%
- Activity (Ehrlich [7]): 100%
- Activity (Ehrlich [8]): 40%
- IC50 [9]: 88.8 µM
- Activity (Ehrlich [10]): 100%

Compound: N#CCc1nc2c3c(-c4ccccc4)cn(-c4ccc(S(N)(=O)=O)cc4)c3ncn2n1
- Activity (Ehrlich [5]): 0%
- Activity (Ehrlich [6]): 80%
- Activity (Ehrlich [7]): 90%
- Activity (Ehrlich [8]): 0%
- IC50 [9]: 90.2 µM
- Activity (Ehrlich [10]): 15%

Compound: N#Cc1c(N)nn2cnc3c(c(-c4ccccc4)cn3-c3ccc(S(N)(=O)=O)cc3)c12
- Activity (Ehrlich [5]): 0%
- Activity (Ehrlich [6]): 0%
- Activity (Ehrlich [7]): 0%
- Activity (Ehrlich [8]): 0%
- IC50 [9]: > 200 µM
- Activity (Ehrlich [10]): 0%

Compound: NS(=O)(=O)c1ccc(-n2cc(-c3ccccc3)c3c2ncn2nc(S)nc32)cc1
- Activity (Ehrlich [5]): 0%
- Activity (Ehrlich [6]): 80%
- Activity (Ehrlich [7]): 80%
- Activity (Ehrlich [8]): 0%
- IC50 [9]: 90.2 µM
- Activity (Ehrlich [10]): 20%

Compound: CC(=O)NS(=O)(=O)c1ccc(-n2cc(-c3ccccc3)c3c2ncn2nc(C)nc32)cc1
- Activity (Ehrlich [5]): 5%
- Activity (Ehrlich [6]): 80%
- Activity (Ehrlich [7]): 100%
- Activity (Ehrlich [8]): 0%
- IC50 [9]: 75.8 µM
- Activity (Ehrlich [10]): 20%

Compound: NS(=O)(=O)c1ccc(-n2cc(-c3ccccc3)c3c2ncn2nc(-c4ccccc4)nc32)cc1
- Activity (Ehrlich [5]): 0%
- Activity (Ehrlich [6]): 0%
- Activity (Ehrlich [7]): 0%
- Activity (Ehrlich [8]): 0%
- IC50 [9]: > 200 µM
- Activity (Ehrlich [10]): 0%

Compound: COc1cccc2c1C(=O)c1c(O)c3c(c(O)c1C2=O)C[C@@](O)(C(=O)CO)C[C@@H]3O[C@H]1C[C@H](N)[C@H](O)[C@H](C)O1 [DOXORUBICIN]
- Activity (Ehrlich [5]): 55%
- Activity (Ehrlich [6]): 75%
- Activity (Ehrlich [7]): 100%
- Activity (Ehrlich [8]): 20%
- IC50 [9]: 81.5 µM
- Activity (Ehrlich [10]): 64%
